Source: ChEMBL document CHEMBL4229432, “Synthesis and biological properties of aryl methyl sulfones” (Bioorg Med Chem, 2018)

Legend:
[1] = target: T1, Prostaglandin G/H synthase 1 (Ovis aries, UniProt P05979); experiment: Inhibition of ovine COX1 assessed as reduction in PGH2 production by enzyme immunoassay
T1 sequence (P05979 whole entry): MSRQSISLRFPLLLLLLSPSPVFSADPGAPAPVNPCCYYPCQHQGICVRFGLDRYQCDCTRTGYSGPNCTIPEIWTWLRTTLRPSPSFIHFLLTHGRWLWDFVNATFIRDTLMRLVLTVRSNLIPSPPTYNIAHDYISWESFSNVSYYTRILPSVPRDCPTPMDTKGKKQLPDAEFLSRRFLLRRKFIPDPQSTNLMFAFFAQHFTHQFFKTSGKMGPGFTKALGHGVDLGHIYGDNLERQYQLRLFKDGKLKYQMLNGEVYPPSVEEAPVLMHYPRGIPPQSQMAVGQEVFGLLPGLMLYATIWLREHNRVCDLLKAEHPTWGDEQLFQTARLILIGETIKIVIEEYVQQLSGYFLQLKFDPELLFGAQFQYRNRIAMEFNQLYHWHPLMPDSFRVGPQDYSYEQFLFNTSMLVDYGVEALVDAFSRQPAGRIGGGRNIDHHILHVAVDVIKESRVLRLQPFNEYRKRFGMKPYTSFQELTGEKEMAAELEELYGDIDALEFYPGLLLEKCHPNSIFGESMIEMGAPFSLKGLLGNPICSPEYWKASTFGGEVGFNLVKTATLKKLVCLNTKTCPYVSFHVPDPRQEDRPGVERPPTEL

[2] = tested on: Mus musculus; experiment: Analgesic activity in CD1 mouse assessed as inhibition of acetic acid-induced writhings at 70 mg/kg, po pretreated for 30 mins followed by acetic acid challenge for 5 mins and measured for 30 mins relative to control; format: functional
In short: (§1)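 Male Swiss CD1 mice, 4-5 weeks, 25 ± 5 g, acclimatized one week. Dose adjusted to body weight and given orally by feeding needle 30 min before i.p. acetic acid (25 mg/kg; 0.25 mL/25 g). NaCl solution served as control. […] Mean ± S.E.M., at least four mice; one-way ANOVA with Student-Newman-Keuls.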

[3] = tested on: Mus musculus; experiment: Analgesic activity in CD1 mouse assessed as inhibition of acetic acid-induced writhings at 20 mg/kg, po pretreated for 30 mins followed by acetic acid challenge for 5 mins and measured for 30 mins relative to control; format: functional; in short: as §1
[4] = tested on: Mus musculus; experiment: Analgesic activity in CD1 mouse assessed as inhibition of acetic acid-induced writhings at 10 mg/kg, po pretreated for 30 mins followed by acetic acid challenge for 5 mins and measured for 30 mins relative to control; format: functional; in short: as §1
[5] = tested on: Rattus norvegicus; experiment: Antiinflammatory activity in Sprague-Dawley rat assessed as inhibition of carrageenan-induced paw edema at 70 mg/kg, po pretreated for 1 hr followed by carrageenan challenge and measured after 4 hrs by plethysmometer relative to control; format: functional
In short: (§2)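 Modified Winter's method in young adult male Sprague-Dawley rats (160-200 g, groups of six), starved 24 h. Oral dose given 1 h before subplantar injection of 0.1 mL 1% carrageenan in sterile pyrogen-free 0.9% NaCl. Paw volume measured by water displacement plethysmometry before and at 3 and 4 h. % inhibition vs controls; mean ± S.E.M.; unpaired one-tailed Student's t-test.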

[6] = tested on: Rattus norvegicus; experiment: Toxicity in Sprague-Dawley rat at 70 mg/kg, po; format: organism-based; conditions: in vivo
[7] = tested on: Rattus norvegicus; experiment: Antiinflammatory activity in Sprague-Dawley rat assessed as inhibition of carrageenan-induced paw edema at 70 mg/kg, po pretreated for 1 hr followed by carrageenan challenge and measured after 3 hrs by plethysmometer relative to control; format: functional; in short: as §2
[8] = tested on: HT-29; experiment: Growth inhibition of human HT-29 cells by MTT assay; format: cell-based
[9] = tested on: Rattus norvegicus; experiment: Ulcerogenicity in Sprague-Dawley rat assessed as gastric lessions at 70 mg/kg, po measured after 4 hrs; format: toxicity, organism-based; conditions: in vivo
In short: (§3)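 Male Sprague-Dawley rats, 180 ± 20 g, acclimatized one week, 3 per group. Oral dosing by feeding needle, adjusted to body weight; saline and carboxymethylcellulose served as controls. Killed 4 h after dosing; stomach opened along the greater curvature, rinsed with saline, and lesions scored under a magnifying glass.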

[10] = tested on: Mus musculus; experiment: Analgesic activity in CD1 mouse assessed as inhibition of acetic acid-induced writhings at 70 mg/kg, po pretreated for 30 mins followed by acetic acid challenge; format: functional, organism-based; conditions: TDE = time-dependent effect; in short: as §1
[11] = tested on: Rattus norvegicus; experiment: Ulcerogenicity in Sprague-Dawley rat assessed as hyperemia at 70 mg/kg, po measured after 4 hrs; format: toxicity, organism-based; conditions: in vivo; in short: as §3

Structure (SMILES)	IC50 [1]	inhibition in vivo at 70 mg/kg [2]	inhibition in vivo at 20 mg/kg [3]	inhibition in vivo at 10 mg/kg [4]	inhibition in vivo at 70 mg/kg [5]	Activity [6]	inhibition in vivo at 70 mg/kg [7]	IC50 [8]	Activity [9]	inhibition [10]	Activity [11]
CN1c2ccccc2Sc2ccc(CC(=O)O)cc21 [METIAZINIC ACID]	6230 nM										
CC(C)Cc1ccc(C(C)C(=O)O)cc1 (configuration not stated) [IBUPROFEN]		66.7%	53%	48%	23.9%						
CS(=O)(=O)c1ccc(C(=O)c2ccc(Cl)cc2)cc1	5290 nM				18.9%	Non-Toxic	14.9%				
COc1ccc2c(c1)c(S(C)(=O)=O)c(C)n2C(=O)c1ccc(Cl)cc1	390 nM				32.5%	Non-Toxic	29.9%	> 200000 nM			
CN1c2ccccc2Sc2ccc(S(C)(=O)=O)cc21	1360 nM					Non-Toxic					
CC(C)Cc1ccc(S(C)(=O)=O)cc1	7020 nM				9.5%	Non-Toxic	9.6%				
CS(=O)(=O)c1ccc(C(=O)c2ccoc2)cc1	180 nM	64.9%	50.5%	45.9%	25.9%	Non-Toxic	27.6%	> 200000 nM	Non-Toxic	Tde	
CC(C(=O)O)c1cccc(C(=O)c2ccccc2)c1 (configuration not stated) [KETOPROFEN]	110 nM										
COc1ccc2cc(S(C)(=O)=O)ccc2c1	40 nM	60.1%	56.2%	49.3%	34.6%	Non-Toxic	29.4%	> 200000 nM	Non-Toxic	Tde	Toxic
CS(=O)(=O)c1cccc(Oc2ccccc2)c1	4890 nM				25.4%	Non-Toxic	27.8%				
CC(C(=O)O)c1cccc(Oc2ccccc2)c1 (configuration not stated) [FENOPROFEN]	2730 nM										
